CCR6 antag = antagonists of human CCR6 receptor | P51684 | CHO-K1 CCR6 PathHunter beta-arrestin, luminescence, CCL20-stimulated | inhibition, % at 20 µM | actives 0.49% (n = 340,000) | AID 493098;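 active = compounds whose inhibition of the agonist-driven luminescence signal at 20 µM reaches about 50%, limit read from the data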;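 note: cells stimulated with CCL20 at 14 nM final; plate controls were DMSO with CCL20 for no effect and DMSO without agonist for full effect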
APJ antagonist = blocks the human apelin receptor APJ. inhibition, % at 20 µM. CHO-K1 APJ beta-arrestin complementation, luminescence. P35414. actives 0.32% (n = 330,000);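 active = inhibition above about 40% at 20 µM, limit read from the data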;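 note: cells challenged with 10 nM apelin-13 agonist together with compound; plate controls were apelin-13 plus DMSO wells for no effect and DMSO wells lacking apelin-13 for full effect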
Target sequence (P35414 whole entry, looked up): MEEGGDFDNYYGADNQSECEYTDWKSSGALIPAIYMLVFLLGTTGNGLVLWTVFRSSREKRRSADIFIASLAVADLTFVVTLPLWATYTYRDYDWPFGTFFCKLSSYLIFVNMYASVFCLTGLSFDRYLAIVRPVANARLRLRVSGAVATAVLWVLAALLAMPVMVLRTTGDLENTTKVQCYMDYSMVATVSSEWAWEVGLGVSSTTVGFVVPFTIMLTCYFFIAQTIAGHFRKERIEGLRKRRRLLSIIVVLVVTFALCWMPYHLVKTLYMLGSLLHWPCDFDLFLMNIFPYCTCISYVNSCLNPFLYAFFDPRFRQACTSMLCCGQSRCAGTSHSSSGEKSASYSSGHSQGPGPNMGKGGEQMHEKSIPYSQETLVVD
APJ ag = APJ receptor agonism; P35414; CHO-K1 APJ PathHunter beta-arrestin, luminescence; 0% DMSO wells, 100% apelin; activation, % at 20 µM; actives 0.11% (n = 330,000);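 active = activation more than six SD over the plate average, tested at 20 µM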;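 note: 0% = DMSO alone and 100% = apelin-13 at 10 nM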
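Material: CHO-K1 APJ beta-arrestin complementation cell line; Input: cell density 1000 per well; Incubation: compound stimulation 90 min at 25 °C, detection 60 min; Signal: luminescence from split beta-galactosidase complementation, Galacton Star/Emerald II substrate; Controls: DMSO-only wells as negative, 10 nM Apelin-13 as positive control.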
CXCR6 inh = blocks human CXCR6 beta-arrestin recruitment. CHO-K1 PathHunter CXCR6 beta-arrestin, luminescence. inhibition, % at 20 µM. actives 0.36% (n = 360,000). AID 602244; in the data active = inhibition above about 34%, passing the limit was not always enough;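 note: antagonist mode with CXCL16 agonist at 10 nM final; 0% = 10 nM CXCL16 with DMSO and 100% = unstimulated wells without agonist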
EBI2 block = antagonists of human EBI2 receptor | EBI2 beta-arrestin recruitment, luminescence, 7a,25-OHC stimulated | AID 651636 | actives 0.81% (n = 360,000) | P32249 | inhibition, % at 5 µM; in the data active = inhibition above about 38%;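 note: enzyme fragment complementation signal reports receptor beta-arrestin coupling in cells; 0% = agonist plus DMSO wells and 100% = wells without agonist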
An asterisk follows results filed as active; / = no result shown. An excerpt weighted towards active compounds, which were near 1.5% of everything screened.

SMILES	CCR6 antag	APJ antagonist	APJ ag	CXCR6 inh	EBI2 block
Cc1ccc(Nc2c(-c3ccccn3)nc3cccc(C)n23)cc1	64*	23	-10	42*	22
C=CCN(CC=C)S(=O)(=O)c1ccc(NC(=S)NC(=O)/C=C/c2cccc3ccccc23)cc1	52*	28	-3	4	19
CCOc1cc(OCC)cc(C(=O)NCCN2CCC(n3c(=O)[nH]c4ccccc43)CC2)c1	/	/	/	-2	-1
Oc1c(C(c2ccccn2)N2CCCCC2)cc(Cl)c2cccnc12 (stereo unspecified)	63*	37	-8	26	20
CC1CCN(Cc2c(C(=O)N/N=C/c3cc(Cl)ccc3O)nnn2-c2nonc2N)CC1	50*	8	1	5	-15
COc1ccccc1C(c1nnnn1Cc1ccccc1)N1CCN(C2CCCC2)CC1 (stereo unspecified)	5	-7	-1	-7	-3
Cc1ccc(Cn2c(C)c(C(=O)NCc3ccc4c(c3)OCO4)sc2=O)cc1	/	/	/	8	-2
O=C1/C(=C/c2ccccc2)CN(C(=O)CCN2CCOCC2)C/C1=C\c1ccccc1	53*	/	/	31	18
Cc1ccc(S(=O)(=O)N2CCN(c3nc(-c4cccs4)nc4ccccc34)CC2)cc1	/	/	/	7	15
CC(C)N=c1cc2n(-c3ccc(Cl)cc3)c3ccccc3nc-2cc1Nc1ccc(Cl)cc1	50	67*	-7	46*	4
COc1cc(/C=C/C(=O)c2ccc(NS(=O)(=O)c3ccc(C)cc3)cc2)cc(OC)c1O	27	/	/	4	27
COC(CNC(=O)c1ccc2c3c(onc13)-c1ccccc1C2=O)OC	/	-6	8	56*	13
CCC(=O)NC(Nc1sc2c(c1C(=O)OC)CCC2)C(Cl)(Cl)Cl (stereo unspecified)	2	-1	-2	-4	24
CN(c1ccc([N+](=O)[O-])cc1)c1cc2c(c3c1ccn3C)C1CCC2C1 (stereo unspecified)	/	/	/	1	19
Cc1ccc(S(=O)(=O)CCC(=O)OCC(=O)N(C)c2ccccc2)cc1	7	/	/	5	-1
O=[N+]([O-])c1cc(Cl)cc(/C=N\Nc2ccccn2)c1O	74*	20	-7	78*	32
O=c1ccc(Cl)n[nH]1	-4	13	-1	-3	7
N#CC1C(=O)NC(c2ccccc2)=CC1c1ccccc1 (stereo unspecified)	52*	/	/	22	-16
COc1cc(/C=C2\SC(N3CCC(C)CC3)=NC2=O)ccc1O	12	15	-4	0	40*
COc1cc(/C=C/C(=O)/C=C(O)/C=C/c2ccc(O)c(OC)c2)ccc1O	54*	4	-8	33	-4
O=C(/C=C/c1ccccc1)CCN1CCOCC1	17	/	/	4	2
O=c1[nH]c(-c2ccccn2)nc2sc(-c3ccccc3)cc12	36	/	/	25	87*
CC1(C)C2CC[C@]3(C)C(CC=C4[C@@H]5C[C@@](C)(CO)[C@@H]6C[C@@]5(CC[C@]43C)C(=O)O6)[C@@]2(C)CC[C@@H]1O (stereo partly specified)	56*	13	0	/	/
Oc1ccc(CN2CCN(c3ccccc3)CC2)c2cccnc12	-1	-19	-3	8	60*
C/C=C(\C)C(=O)OC1[C@H](OC(C)=O)C2(CO)C(CC1(C)C)C1=CCC3C4(C)CCC(O[C@@H]5O[C@H](C(=O)O)[C@@H](O[C@@H]6O[C@H](CO)[C@@H](O)[C@H](O)[C@H]6O)[C@H](O)[C@H]5O[C@H]5O[C@H](CO)[C@@H](O)[C@H](O)[C@H]5O)[C@](C)(CO)C4CCC3(C)[C@]1(C)C[C@H]2O (stereo partly specified)	95*	/	/	82*	-14
SMILES	CCR6 antag	APJ antagonist	APJ ag	CXCR6 inh	EBI2 block
CCOC(=O)C1=CCN(S(=O)(=O)c2ccccc2Br)C1c1cccc(Cl)c1 (stereo unspecified)	/	/	/	5	28
Cc1ccccc1N1CC(=O)N(c2ccccc2C)CC1=O	1	-4	-1	7	-3
CCOC(=O)/C(=C\c1cccnc1)C(=O)c1cc(C(C)=O)c(Nc2ccccc2)s1	100*	69*	-5	93*	81*
Cc1nc([N+](=O)[O-])c(Br)n1CC(=O)c1ccc2ccccc2c1	25	3	-2	18	55*
CN(/N=C/c1cc(Br)cc(Br)c1O)c1cccc(C(F)(F)F)n1	/	28	-3	58*	-6
CC1(C)OC(c2ccccc2)=C/C(=C/C=C2C(=O)c3ccccc3C2=O)O1	59*	36	-7	46*	10
CCOc1cc(C=NNC(=O)N(c2ccccc2)c2ccccc2)ccc1O	/	/	/	-9	9
COc1ccc(C(=O)/C(C#N)=N/Nc2ccc([N+](=O)[O-])cc2)cc1	76*	73*	-10	67*	-5
Cc1ccc(C)c(C(O)c2ncc(-c3ccccc3F)[nH]2)c1 (stereo unspecified)	/	/	/	-2	0
O=C1COc2ccc(C(=O)c3ccccc3C(=O)O)cc2N1	-1	2	-2	-2	-7
C/C(=N\Nc1ccc(C(=O)c2c(C)cc3ccccn23)cc1[N+](=O)[O-])c1ccc(O)cc1	41	17	-5	47*	40
COCCN(CC(=O)NC1CCCCC1)C(=O)/C=C/C(=O)c1ccc(OC)cc1O	65*	/	/	62*	18
CCOC(=O)C1=CNS(=O)(=O)NC1c1cccc(O)c1 (stereo unspecified)	18	/	/	-1	-11
Cc1nn(-c2ccccc2)c(N)c1-c1ccccc1	5	8	-1	-1	-1
O=S(=O)(/C(=C\c1ccc(C(F)(F)F)cc1)c1nc2ccccc2[nH]1)c1ccccc1	/	/	/	23	45*
COc1ccc(-c2nc(=S)c3ccc4ccccc4c3[nH]2)cc1	71*	/	/	45*	3
O=C(Nc1ccccc1C(F)(F)F)NC1CCCCCCC1	12	9	-3	-10	1
O=C(O)c1ccc(N2C(=O)/C(=C/c3ccc(-c4ccc([N+](=O)[O-])cc4)o3)C=C2c2ccccc2)cc1	/	19	-2	45*	-9
O=C(NC(Nc1nc2ccc([N+](=O)[O-])cc2s1)(C(F)(F)F)C(F)(F)F)c1ccccc1Cl	56*	30	-4	29	15
CC(C)(C)C1CC=C2C(C#N)=C(N)C(C#N)(C#N)C(c3cccs3)C2C1 (stereo unspecified)	/	-7	-4	/	/
Cc1ccccc1-c1nnc(-c2ccc(Br)cc2)o1	11	-11	0	-7	16
Nc1nc2c(nc(SCc3ccccc3Br)n2[C@@H]2O[C@H](CO)[C@@H](O)[C@H]2O)c(=O)[nH]1	10	-12	5	-13	-19
CC(=O)N1N=C(c2ccccc2)CC1c1cccc([N+](=O)[O-])c1 (stereo unspecified)	46	39	-6	34	21
COc1ccccc1-c1cc(C(F)(F)F)nc(S(=O)(=O)CCCC(=O)NCc2ccc(F)cc2)n1	23	8	0	40*	9
CN(C(=O)c1ccccc1OCc1ccc(F)cc1)c1c(N)n(Cc2ccccc2)c(=O)[nH]c1=O	13	-22	-5	-13	-10
CCCCNC(=O)Cn1c(=O)c2c(ncn2CCC(C)C)n(Cc2ccccc2)c1=O	4	-9	1	-9	7
